According to ChEMBL document CHEMBL6134766, “Design, synthesis, and evaluation of benzhydrylpiperazine-based novel dual COX-2/5-LOX inhibitors with anti-inflammatory and anti-cancer activity” (RSC Med Chem, 2025):
Active and inactive are the calls of the source. No cut-off for these calls is given here.

Tests used:
[1] = Acute toxicity in female Wistar rat assessed as animal mortality up to 500 mg/kg, po measured for 14 days; format: organism-based; conditions: in vivo, 336 h, time 14 day
Summary of the method: (§1)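 Followed OECD 423 guideline in healthy female Wistar rats weighing 200–250 g. Animals were housed at 25 ± 2 °C and 45–60% RH on a 12 h light/dark cycle, with free access to water and food.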

[2] = test system: Rattus norvegicus; assay: Anti-inflammatory activity in arachidonic acid-induced paw edema Wistar rat model assessed as swelling thickness of paw at 5 mg/kg, po measured after 1 hr by digital vernier caliper (reference value: 6.51 +/- 0.37 millimeter); format: functional
[3] = test system: Rattus norvegicus; assay: Cardio-protective activity in ISO-treated Wistar rat assessed as decrease in serum cTn-I level at 20 mg/kg, po by ELISA; format: functional, organism-based
Summary of the method: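 ISO 100 mg kg−1 s.c. rat model, oral treatment after ISO, n = 6 per group; serum from retro-orbital blood (4000 rpm, 4 °C, 10 min); cTn-I by commercial kit; mean ± SD.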

[4] = test system: Rattus norvegicus; assay: Anti-inflammatory activity in carrageenan-induced paw edema Wistar rat model assessed as swelling thickness of paw at 5 mg/kg, po measured after 3 hrs by digital vernier caliper (reference value: 8.56 +/- 0.45 millimeter); format: functional
[5] = test system: Rattus norvegicus; assay: Anti-inflammatory activity in carrageenan-induced paw edema Wistar rat model assessed as swelling thickness of paw at 20 mg/kg, po measured after 2 hrs by digital vernier caliper (reference value: 8.65 +/- 0.53 millimeter); format: functional
[6] = test system: Rattus norvegicus; assay: Cardio-protective activity in ISO-treated Wistar rat assessed as decrease in serum LDH level at 20 mg/kg, po; format: functional, organism-based
Summary of the method: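 Rats (n = 6/group) given ISO 100 mg kg−1 s.c., then oral test compound in 0.3% CMC; vehicle controls. Retro-orbital blood, serum separated at 4000 rpm, 4 °C, 10 min; LDH and CK-MB by commercial kits; mean ± SD.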

[7] = test system: Rattus norvegicus; assay: Anti-inflammatory activity in carrageenan-induced paw edema Wistar rat model assessed as swelling thickness of paw at 20 mg/kg, po measured after 6 hrs by digital vernier caliper (reference value: 8.33 +/- 0.42 millimeter); format: functional
[8] = test system: Rattus norvegicus; assay: Anti-inflammatory activity in carrageenan-induced paw edema Wistar rat model assessed as swelling thickness of paw at 20 mg/kg, po measured after 4 hrs by digital vernier caliper (reference value: 8.36 +/- 0.78 millimeter); format: functional
[9] = test system: Rattus norvegicus; assay: Anti-inflammatory activity in carrageenan-induced paw edema Wistar rat model assessed as swelling thickness of paw at 10 mg/kg, po measured immediately by digital vernier caliper (reference value: 3.48 +/- 0.21 millimeter); format: functional
[10] = Toxicity in fasting Wistar rat assessed as ulcer score at 20 mg/kg, po via gavage treated for 3 days consecutively by H and E staining based analysis (reference value: 0); format: organism-based; conditions: in vivo, 72 h, time 3 day
Summary of the method: (§2)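 Fasted rats, n = 6/group, gavaged once daily for 3 days in 0.3% Na CMC (vehicle control 0.3% CMC); killed under anaesthesia 6 h after day-3 dose; stomachs saline-washed, mucosa examined with hand lens; ulcer score, index and % ulceration by reported scoring; some stomachs formalin-fixed, H&E stained.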

[11] = Toxicity in fasting Wistar rat assessed as ulcer score at 5 mg/kg, po via gavage treated for 3 days consecutively by H and E staining based analysis (reference value: 0); format: organism-based; conditions: in vivo, 72 h, time 3 day; summary of the method: as §2
[12] = test system: Gastric mucosa; assay: Antioxidant activity in gastric mucosal tissue in Wistar rat assessed as decrease in nitrite level at 20 mg/kg, po; format: functional, organism-based
Summary of the method: (§3)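 Fasted rats (n = 6/group) gavaged once daily for 3 days in 0.3% Na CMC and sacrificed 6 h after the final dose. Randomly chosen stomachs homogenized in cold PBS pH 7.4 and centrifuged at 1000 rpm for 10 min at 4 °C. Supernatant protein measured by Bradford assay; GSH and nitrate then measured by reported methods.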

[13] = Acute toxicity in female Wistar rat assessed as drug tolerance up to 500 mg/kg, po measured for 14 days; format: organism-based; conditions: in vivo, 336 h, time 14 day; summary of the method: as §1
[14] = test system: Rattus norvegicus; assay: Analgesic activity in acetic acid-induced pain Wistar rat model assessed as number of writhing at 20 mg/kg, po pretreated for 30 mins followed by acetic acid treatment measured for 30 mins by writhing test (reference value: 40.33 +/- 3.01); format: functional; conditions: 0.5 h
[15] = test system: Rattus norvegicus; assay: Anti-inflammatory activity in arachidonic acid-induced paw edema Wistar rat model assessed as protection against swelling thickness of paw at 10 mg/kg, po measured after 1 hr by digital vernier caliper (reference value: 0 %); format: functional
[16] = test system: Rattus norvegicus; assay: Anti-inflammatory activity in carrageenan-induced paw edema Wistar rat model assessed as swelling thickness of paw at 5 mg/kg, po measured after 4 hrs by digital vernier caliper (reference value: 8.36 +/- 0.78 millimeter); format: functional
[17] = Toxicity in Wistar rat assessed as change in serum AST level at 20 mg/kg, po; format: organism-based; conditions: in vivo
Summary of the method: (§4)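 Rats dosed orally in 0.3% Na CMC; retro-orbital blood clotted at room temperature, serum separated at 2000 rpm, 20 min, 4 °C; ALT, AST, creatinine and urea by commercial kits; n = 6 per group, mean ± SD; Tukey test after repeated-measures one-way ANOVA.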

[18] = test system: Rattus norvegicus; assay: Anti-inflammatory activity in carrageenan-induced paw edema Wistar rat model assessed as swelling thickness of paw at 5 mg/kg, po measured immediately by digital vernier caliper (reference value: 3.48 +/- 0.21 millimeter); format: functional
[19] = test system: Rattus norvegicus; assay: Anti-inflammatory activity in arachidonic acid-induced paw edema Wistar rat model assessed as protection against swelling thickness of paw at 20 mg/kg, po measured after 1 hr by digital vernier caliper (reference value: 0 %); format: functional
[20] = test system: Gastric mucosa; assay: Antioxidant activity in gastric mucosal tissue in Wistar rat assessed as increase in SOD level at 20 mg/kg, po; format: functional, organism-based
Summary of the method: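 Gastric tissue from fasted rats (dosed orally once daily for 3 days in 0.3% Na CMC) homogenized in cold PBS pH 7.4, centrifuged 1000 rpm, 10 min, 4 °C; protein by Bradford; SOD measured in supernatant per reported procedure.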

[21] = Toxicity in fasting Wistar rat assessed as ulcer index at 5 mg/kg, po via gavage treated for 3 days consecutively by H and E staining based analysis (reference value: 0); format: organism-based; conditions: in vivo, 72 h, time 3 day; summary of the method: as §2
[22] = test system: Gastric mucosa; assay: Antioxidant activity in gastric mucosal tissue in Wistar rat assessed as increase in GSH level at 20 mg/kg, po; format: functional, organism-based; summary of the method: as §3
[23] = Toxicity in fasting Wistar rat assessed as ulceration at 20 mg/kg, po via gavage treated for 3 days consecutively by H and E staining based analysis (reference value: 0 %); format: organism-based; conditions: in vivo, 72 h, time 3 day; summary of the method: as §2
[24] = test system: Rattus norvegicus; assay: Anti-inflammatory activity in carrageenan-induced paw edema Wistar rat model assessed as increase in IL-10 level in paw tissue at 5 to 20 mg/kg, po measured for 6 hrs by ELISA; format: functional, organism-based; conditions: dose 5-20 mg/kg
Summary of the method: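 Paw tissue taken from carrageenan-edema rats dosed orally at 5, 10 or 20 mg kg−1. Tissue rinsed in PBS pH 7.4, minced, homogenized, filtered and centrifuged at 2000 rpm for 20 min at 4 °C. Supernatant assayed by ELISA for PGE2, IL-6, TNF-α and IL-10. Data as mean ± SD.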

[25] = Toxicity in Wistar rat assessed as change in serum creatinine level at 20 mg/kg, po; format: organism-based; conditions: in vivo; summary of the method: as §4
[26] = test system: Rattus norvegicus; assay: Anti-inflammatory activity in carrageenan-induced paw edema Wistar rat model assessed as swelling thickness of paw at 20 mg/kg, po measured after 1 hr by digital vernier caliper (reference value: 8.47 +/- 0.25 millimeter); format: functional

SMILES | Activity [1] | Activity [2] | Activity [3] | Activity [4] | Activity [5] | Activity [6] | Activity [7] | Activity [8] | Activity [9] | Activity [10] | Activity [11] | Activity [12] | Activity [13] | Activity [14] | Activity [15] | Activity [16] | Activity [17] | Activity [18] | Activity [19] | Activity [20] | other results
Clc1ccc(-c2nnc(CN3CCN(C(c4ccccc4)c4ccc(Cl)cc4)CC3)o2)cc1 (configuration not stated) | Non-toxic | 2.86 mm | Active | 4.67 mm | 4.11 mm | Active | 3.41 mm | 3.22 mm | 3.21 mm | 0.018 | 0 | Active | Non-toxic | 17.83 | 69.22% | 4.18 mm | Non-toxic | 3.51 mm | 70.21% | Active | UI [21]: 0; Activity [22]: Active; Activity [23]: 1.25%; Activity [24]: Active; Activity [25]: Non-toxic; Activity [26]: 5.12 mm
O=[N+]([O-])c1ccc(-c2nnc(CN3CCN(C(c4ccccc4)c4ccc(Cl)cc4)CC3)o2)cc1 (configuration not stated) | Non-toxic | 2.92 mm | Active | 4.87 mm | 4.78 mm | Active | 3.91 mm | 4.32 mm | 3.44 mm | 0.093 | 0.01 | Active | Non-toxic | 20.33 | 62.33% | 4.57 mm | Non-toxic | 3.59 mm | 64.36% | Active | UI [21]: 1.041; Activity [22]: Active; Activity [23]: 4.86%; Activity [24]: Active; Activity [25]: Non-toxic; Activity [26]: 5.16 mm
